# In ChEMBL document CHEMBL3877241 (J Med Chem, 2016):
# Calls of active or inactive are those of the source. The rule behind the calls is not given here.
# Legend:
# [1] = target: Tyrosine-protein kinase JAK3 (Homo sapiens) (UniProt P52333); experiment: Inhibition of JAK3 (unknown origin) at 0.1 uM preincubated for 20 mins followed by [33P]ATP addition measured after 120 mins by Hotspot assay relative to control
# Outline: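 Radiometric HotSpot kinase assay. Buffer: 20 mM HEPES pH 7.5, 10 mM MgCl2, 1 mM EGTA, 0.02% Brij35, 0.02 mg/mL BSA, 0.1 mM Na3VO4, 2 mM DTT, 1% DMSO. Compound added about 20 min before ATP/[33P]ATP (10 μM final). Reactions run 120 min at 25 °C, spotted on P81 filters and washed in phosphoric acid. Activity expressed relative to DMSO after background subtraction. Single-concentration panel at 100 nM in duplicate.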
# [2] = target: High affinity nerve growth factor receptor (Homo sapiens, UniProt P04629); experiment: Inhibition of human NTRK1 (G475 to G790 residues) expressed in mammalian expression system assessed as residual activity at 100 nM by KINOMEScan assay relative to control
# Sequence of High affinity nerve growth factor receptor (P04629 33-796 limits assumed): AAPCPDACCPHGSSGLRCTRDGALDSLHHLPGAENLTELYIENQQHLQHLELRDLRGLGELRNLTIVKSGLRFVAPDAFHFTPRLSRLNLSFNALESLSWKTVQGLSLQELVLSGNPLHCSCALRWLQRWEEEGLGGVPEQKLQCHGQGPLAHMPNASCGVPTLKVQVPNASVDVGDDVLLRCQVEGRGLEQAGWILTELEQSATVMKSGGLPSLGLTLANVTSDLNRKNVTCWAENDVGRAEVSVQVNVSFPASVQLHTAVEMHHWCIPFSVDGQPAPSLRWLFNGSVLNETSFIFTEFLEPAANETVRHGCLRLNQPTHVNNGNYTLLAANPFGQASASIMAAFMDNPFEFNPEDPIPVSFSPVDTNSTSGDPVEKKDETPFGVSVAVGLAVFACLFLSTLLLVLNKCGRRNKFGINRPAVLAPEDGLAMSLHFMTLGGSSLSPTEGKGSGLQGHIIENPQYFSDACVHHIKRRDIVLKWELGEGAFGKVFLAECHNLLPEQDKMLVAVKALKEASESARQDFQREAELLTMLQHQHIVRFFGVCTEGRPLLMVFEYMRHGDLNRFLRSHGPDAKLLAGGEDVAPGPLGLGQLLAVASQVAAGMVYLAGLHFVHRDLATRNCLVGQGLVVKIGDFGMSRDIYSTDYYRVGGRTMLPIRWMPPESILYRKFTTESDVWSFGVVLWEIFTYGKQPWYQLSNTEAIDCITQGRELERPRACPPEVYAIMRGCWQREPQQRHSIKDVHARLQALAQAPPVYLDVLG
# Outline: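 DiscoveRx competition-binding panel of 97 kinases, measuring binding to the kinase ATP site rather than catalytic turnover. The test compound was run at a single 100 nM concentration. Results are given as % of control binding.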
# [3] = Antiproliferative activity against human HL60 cells; format: functional, cell-based; conditions: HL-60
# [4] = target: T1, Mast/stem cell growth factor receptor Kit (Homo sapiens, UniProt P10721); experiment: Inhibition of human KIT (I571 to D952 residues) expressed in bacterial expression system by KINOMEScan assay
# T1 sequence (P10721 whole entry, the tested form may be a part): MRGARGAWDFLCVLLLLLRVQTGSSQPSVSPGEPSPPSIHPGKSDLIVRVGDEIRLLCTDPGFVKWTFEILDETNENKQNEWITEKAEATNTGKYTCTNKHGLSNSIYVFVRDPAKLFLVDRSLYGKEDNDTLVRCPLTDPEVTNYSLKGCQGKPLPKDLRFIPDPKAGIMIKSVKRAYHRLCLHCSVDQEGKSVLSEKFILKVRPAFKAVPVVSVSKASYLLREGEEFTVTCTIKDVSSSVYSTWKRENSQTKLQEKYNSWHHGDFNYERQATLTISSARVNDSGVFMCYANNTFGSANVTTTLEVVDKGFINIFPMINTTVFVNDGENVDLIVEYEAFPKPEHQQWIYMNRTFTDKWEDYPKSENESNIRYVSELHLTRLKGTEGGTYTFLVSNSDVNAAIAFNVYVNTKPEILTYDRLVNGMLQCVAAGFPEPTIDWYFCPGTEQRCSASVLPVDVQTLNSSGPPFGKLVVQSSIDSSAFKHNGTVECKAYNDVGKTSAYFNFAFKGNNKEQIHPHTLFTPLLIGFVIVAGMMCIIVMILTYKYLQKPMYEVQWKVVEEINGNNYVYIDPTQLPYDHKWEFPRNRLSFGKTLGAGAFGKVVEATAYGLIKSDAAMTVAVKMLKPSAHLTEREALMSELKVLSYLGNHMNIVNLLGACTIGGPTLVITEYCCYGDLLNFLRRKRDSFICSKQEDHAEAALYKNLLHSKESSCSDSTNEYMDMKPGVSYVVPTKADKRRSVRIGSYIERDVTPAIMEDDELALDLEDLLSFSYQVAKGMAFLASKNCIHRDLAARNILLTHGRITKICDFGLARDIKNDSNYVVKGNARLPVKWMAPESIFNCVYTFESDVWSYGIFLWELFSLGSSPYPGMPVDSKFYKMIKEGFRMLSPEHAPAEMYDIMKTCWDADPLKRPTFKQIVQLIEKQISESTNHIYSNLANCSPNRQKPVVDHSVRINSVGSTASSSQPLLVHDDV
# [5] = target: T2, Protein deacetylase HDAC6 (Homo sapiens, UniProt Q9UBN7); experiment: Inhibition of full length human recombinant N-terminal GST-tagged HDAC6 (1 to 1215 residues) expressed in sf9 cells preincubated with enzyme followed by fluorogenic Arg-His-Lys-Lys(Ac)-AMC substrate addition measured after 2 hrs by fluorescence assay
# T2 sequence (Q9UBN7 whole entry): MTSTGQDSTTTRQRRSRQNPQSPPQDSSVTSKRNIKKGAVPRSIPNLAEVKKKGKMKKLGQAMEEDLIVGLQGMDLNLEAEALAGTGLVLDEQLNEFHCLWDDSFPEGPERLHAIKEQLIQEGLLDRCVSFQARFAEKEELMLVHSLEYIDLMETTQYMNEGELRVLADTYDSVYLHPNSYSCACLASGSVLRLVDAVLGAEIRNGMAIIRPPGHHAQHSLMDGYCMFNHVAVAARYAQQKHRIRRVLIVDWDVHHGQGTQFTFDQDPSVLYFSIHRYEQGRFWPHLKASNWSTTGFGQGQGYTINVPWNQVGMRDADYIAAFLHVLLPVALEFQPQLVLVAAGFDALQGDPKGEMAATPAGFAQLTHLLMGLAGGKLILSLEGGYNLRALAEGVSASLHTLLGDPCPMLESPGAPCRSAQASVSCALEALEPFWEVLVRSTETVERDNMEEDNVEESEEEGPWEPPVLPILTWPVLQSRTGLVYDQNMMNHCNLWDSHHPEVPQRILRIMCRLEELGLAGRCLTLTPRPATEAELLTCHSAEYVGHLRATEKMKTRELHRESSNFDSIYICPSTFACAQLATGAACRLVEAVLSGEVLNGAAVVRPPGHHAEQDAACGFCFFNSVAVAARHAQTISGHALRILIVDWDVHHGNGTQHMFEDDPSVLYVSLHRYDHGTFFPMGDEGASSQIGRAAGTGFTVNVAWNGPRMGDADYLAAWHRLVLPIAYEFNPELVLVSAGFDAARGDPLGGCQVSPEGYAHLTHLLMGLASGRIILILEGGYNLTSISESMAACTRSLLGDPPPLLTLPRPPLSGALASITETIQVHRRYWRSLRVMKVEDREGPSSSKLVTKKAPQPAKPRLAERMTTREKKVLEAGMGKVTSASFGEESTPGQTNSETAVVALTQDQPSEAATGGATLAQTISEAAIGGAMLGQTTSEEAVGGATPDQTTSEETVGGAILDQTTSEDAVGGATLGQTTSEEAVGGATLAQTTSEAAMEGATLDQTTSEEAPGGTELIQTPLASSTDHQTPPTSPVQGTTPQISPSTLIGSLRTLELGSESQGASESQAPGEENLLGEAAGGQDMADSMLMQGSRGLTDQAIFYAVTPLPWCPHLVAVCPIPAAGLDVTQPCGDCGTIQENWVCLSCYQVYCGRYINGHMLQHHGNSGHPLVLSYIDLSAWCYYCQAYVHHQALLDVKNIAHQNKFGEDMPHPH
# [6] = target: T1, Mast/stem cell growth factor receptor Kit; experiment: Inhibition of human KIT (I571 to D952 residues) expressed in bacterial expression system assessed as residual activity at 100 nM by KINOMEScan assay relative to control
# Outline: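 Done by DiscoveRx as an ATP-site binding panel covering 97 kinases across the kinome. It measures binding rather than inhibition of phosphate transfer. The compound was tested at 100 nM, and the result is expressed as percent of control binding.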
# Histone deacetylase 2 = Histone deacetylase 2 (Homo sapiens, UniProt Q92769); experiment: Inhibition of full length human recombinant C-terminal GST-tagged HDAC2 (1 to 488 residues) expressed in insect cells preincubated with enzyme followed by fluorogenic Arg-His-Lys-Lys(Ac)-AMC substrate addition measured after 2 hrs by fluorescence assay
# Sequence of Histone deacetylase 2 (Q92769 whole entry, the tested form may be a part): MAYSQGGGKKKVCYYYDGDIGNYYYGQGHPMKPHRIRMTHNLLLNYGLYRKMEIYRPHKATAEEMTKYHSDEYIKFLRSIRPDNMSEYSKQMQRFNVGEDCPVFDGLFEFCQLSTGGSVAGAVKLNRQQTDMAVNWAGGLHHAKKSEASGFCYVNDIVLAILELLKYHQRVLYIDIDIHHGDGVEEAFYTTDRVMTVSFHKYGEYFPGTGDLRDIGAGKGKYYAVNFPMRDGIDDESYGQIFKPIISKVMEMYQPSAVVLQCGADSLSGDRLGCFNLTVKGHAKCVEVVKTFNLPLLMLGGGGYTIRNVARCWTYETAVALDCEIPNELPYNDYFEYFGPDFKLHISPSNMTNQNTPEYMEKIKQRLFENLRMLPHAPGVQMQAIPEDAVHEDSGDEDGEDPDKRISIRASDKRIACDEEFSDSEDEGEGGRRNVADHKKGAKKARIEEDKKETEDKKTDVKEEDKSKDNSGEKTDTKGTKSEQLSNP
# [7] = tested on: Tyrosine-protein kinase JAK2 (Homo sapiens), O60674 [V617F]; experiment: Inhibition of JAK2 V617F mutant in HEL 92.1.7 cells assessed as decrease in STAT5 phosphorylation at antiproliferative IC50 after 1 hr by immunoblot method; format: cell-based
# Sequence of Tyrosine-protein kinase JAK2 (Homo sapiens), O60674 [V617F] (O60674 whole entry V617F): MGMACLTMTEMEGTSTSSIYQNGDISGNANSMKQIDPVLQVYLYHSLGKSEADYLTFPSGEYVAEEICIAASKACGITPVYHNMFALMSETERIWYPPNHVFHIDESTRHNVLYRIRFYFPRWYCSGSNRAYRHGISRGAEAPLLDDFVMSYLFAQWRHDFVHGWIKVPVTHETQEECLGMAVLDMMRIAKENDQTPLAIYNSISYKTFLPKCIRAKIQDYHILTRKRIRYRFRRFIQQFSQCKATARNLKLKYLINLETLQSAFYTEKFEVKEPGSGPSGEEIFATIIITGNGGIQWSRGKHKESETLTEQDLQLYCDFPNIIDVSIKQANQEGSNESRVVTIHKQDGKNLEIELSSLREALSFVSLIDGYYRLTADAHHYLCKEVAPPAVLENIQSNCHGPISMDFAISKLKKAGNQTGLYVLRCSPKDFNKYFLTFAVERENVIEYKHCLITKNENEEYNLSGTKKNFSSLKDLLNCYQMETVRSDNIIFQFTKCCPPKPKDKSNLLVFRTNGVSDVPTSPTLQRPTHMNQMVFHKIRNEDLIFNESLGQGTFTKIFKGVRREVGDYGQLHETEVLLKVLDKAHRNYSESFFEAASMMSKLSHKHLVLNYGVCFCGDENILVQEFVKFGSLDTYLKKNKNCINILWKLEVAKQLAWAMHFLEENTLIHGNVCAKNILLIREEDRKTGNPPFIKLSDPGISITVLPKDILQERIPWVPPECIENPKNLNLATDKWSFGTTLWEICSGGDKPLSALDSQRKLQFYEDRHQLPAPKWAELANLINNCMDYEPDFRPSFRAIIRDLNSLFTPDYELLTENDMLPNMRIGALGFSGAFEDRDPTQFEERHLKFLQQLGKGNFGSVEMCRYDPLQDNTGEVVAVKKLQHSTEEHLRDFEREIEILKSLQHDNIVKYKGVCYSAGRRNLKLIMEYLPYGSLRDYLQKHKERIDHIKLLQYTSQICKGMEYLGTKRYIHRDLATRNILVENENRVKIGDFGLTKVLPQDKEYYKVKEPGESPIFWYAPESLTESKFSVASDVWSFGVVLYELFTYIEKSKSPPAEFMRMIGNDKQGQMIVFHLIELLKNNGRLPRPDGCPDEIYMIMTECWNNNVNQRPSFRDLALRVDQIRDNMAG
# Outline: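 HEL92.1.7 cells seeded at 5x10^5/mL and treated 1 h at 0, 0.1, 0.5 and 1 μM. Lysed in RIPA with phosphatase/protease inhibitors, run on 10% SDS-PAGE and blotted to PVDF. Probed for acetyl-tubulin, acetyl-H3 (Lys9/Lys14), p-JAK2 (Y1007/1008) and p-STAT5 (Tyr694); membranes re-probed for tubulin, H3, JAK2 and STAT5. Quantified by densitometry.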
# [8] = Antiproliferative activity against human MOLM14 cells harboring FLT3-ITD mutant after 48 hrs by CellTiter-Glo assay; format: functional, cell-based; conditions: MOLM-14, 48 h
# [9] = target: Tyrosine-protein kinase JAK2 (Homo sapiens, UniProt O60674); experiment: Inhibition of JAK2 in IL-6-stimulated human KMS-12-BM cells assessed as suppression of STAT3 phosphorylation at TY705 residue at 1.5 uM pretreated for 3 hrs followed by IL-6 stimulation by immunoblot method
# Sequence of Tyrosine-protein kinase JAK2 (O60674 whole entry): as the sequence (O60674 whole entry V617F) above, with F617V counted along it
# Outline: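 Cells (at least 3x10^6 per condition; KMS-12-BM or MOLM-14) pretreated with compound for 3 h, then stimulated with IL-6 10 ng/mL for 15 min. Cells lysed, equal protein run on SDS-PAGE and transferred to PVDF. Immunoblotted for p-STAT3 (Tyr705), with membranes re-probed for total STAT3. Reference JAK2 inhibitor control at 2 µM (KMS-12-BM) or 0.1 µM (MOLM-14).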
# [10] = Antiproliferative activity against human KG1 cells after 48 hrs by CellTiter-Glo assay; format: functional, cell-based; conditions: KG-1, 48 h
# Sequence of Tyrosine-protein kinase JAK3 (Homo sapiens) (P52333 whole entry): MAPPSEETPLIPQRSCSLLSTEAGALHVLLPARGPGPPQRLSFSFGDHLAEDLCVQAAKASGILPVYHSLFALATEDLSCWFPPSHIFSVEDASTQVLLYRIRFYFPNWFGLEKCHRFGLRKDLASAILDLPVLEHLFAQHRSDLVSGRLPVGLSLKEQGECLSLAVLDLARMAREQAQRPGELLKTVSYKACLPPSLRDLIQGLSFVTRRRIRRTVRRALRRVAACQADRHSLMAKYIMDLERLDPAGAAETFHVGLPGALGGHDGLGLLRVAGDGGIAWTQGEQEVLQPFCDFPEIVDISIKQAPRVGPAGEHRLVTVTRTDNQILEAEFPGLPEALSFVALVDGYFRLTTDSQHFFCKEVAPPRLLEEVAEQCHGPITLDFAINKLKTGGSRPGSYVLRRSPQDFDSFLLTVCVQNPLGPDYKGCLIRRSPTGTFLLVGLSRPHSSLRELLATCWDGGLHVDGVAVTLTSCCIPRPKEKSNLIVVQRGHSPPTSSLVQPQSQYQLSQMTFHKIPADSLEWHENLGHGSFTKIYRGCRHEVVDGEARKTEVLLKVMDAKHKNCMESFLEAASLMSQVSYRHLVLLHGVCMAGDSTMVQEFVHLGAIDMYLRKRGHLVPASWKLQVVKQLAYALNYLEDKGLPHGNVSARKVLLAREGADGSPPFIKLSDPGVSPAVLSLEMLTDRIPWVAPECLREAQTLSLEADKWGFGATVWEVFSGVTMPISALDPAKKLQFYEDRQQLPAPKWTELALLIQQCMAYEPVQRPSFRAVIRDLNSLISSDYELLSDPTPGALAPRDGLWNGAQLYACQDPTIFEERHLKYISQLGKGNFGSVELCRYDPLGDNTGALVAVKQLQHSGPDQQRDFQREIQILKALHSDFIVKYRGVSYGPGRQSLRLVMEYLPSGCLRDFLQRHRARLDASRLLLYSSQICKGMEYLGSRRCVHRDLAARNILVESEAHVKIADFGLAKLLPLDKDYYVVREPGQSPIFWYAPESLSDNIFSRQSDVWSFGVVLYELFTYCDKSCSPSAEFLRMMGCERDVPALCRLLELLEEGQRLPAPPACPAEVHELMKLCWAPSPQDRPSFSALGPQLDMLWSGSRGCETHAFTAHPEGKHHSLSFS
structure (smiles),measurement,setting,value
O=C(CCCCCCOc1ccc2cc1COC/C=C/COCc1cccc(c1)-c1ccnc(n1)N2)NO,inhibition,[1],55%
same,Activity,[2],13%
same,IC50,[3],4 µM
same,IC50,[4],1 to 10 µM
same,IC50,[5],0.0021 µM
same,Activity,[6],21%
same,IC50,Histone deacetylase 2,0.049 µM
same,inhibition,[7],Active
same,IC50,[8],1.14 µM
same,inhibition,[9],Active
same,IC50,[10],1.63 µM
